Data published in ChEMBL document CHEMBL1146219, “Synthesis and evaluation of novel radioiodinated benzamides for malignant melanoma” (J Med Chem, 2007).

Tests used:
Conditions in all cases: in vivo
[1] = system: Heart; assay: Biodistribution in heart of B16F0 tumor bearing C57BL/6J mouse at 0.37-0.74 MBq, iv after 6 hrs; format: ADME, organism-based
Procedure, shortened: (§1)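 Female C57BL/6J mice (15-18 g) were given B16F0 cells subcutaneously in the left flank (0.1 mL of 3 × 10⁶ viable cells/mL in Ca²⁺/Mg²⁺-free PBS) at 6-7 weeks and used after ten days. [¹²³I]benzamide (0.37-0.74 MBq, 100 µL, saline) was injected via the tail vein. Groups of n = 5 were killed by CO₂ and cervical dislocation. Organs were weighed and γ-counted, and the carcass was counted too.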

[2] = system: Lung; assay: Biodistribution in lung of B16F0 tumor bearing C57BL/6J mouse at 0.37-0.74 MBq, iv after 1 hr; format: ADME, organism-based; procedure, shortened: as §1
[3] = system: Lung; assay: Biodistribution in lung of B16F0 tumor bearing C57BL/6J mouse at 0.37-0.74 MBq, iv after 24 hrs; format: ADME, organism-based; procedure, shortened: as §1
[4] = system: Brain; assay: Biodistribution in brain of B16F0 tumor bearing C57BL/6J mouse at 0.37-0.74 MBq, iv after 6 hrs; format: ADME, organism-based; procedure, shortened: as §1
[5] = Biodistribution in melanoma of B16F0 tumor bearing C57BL/6J mouse at 0.37-0.74 MBq, iv after 1 hr; format: ADME, organism-based, B16-F0; procedure, shortened: as §1
[6] = system: Brain; assay: Biodistribution in brain of B16F0 tumor bearing C57BL/6J mouse at 0.37-0.74 MBq, iv after 1 hr; format: ADME, organism-based; procedure, shortened: as §1
[7] = system: Blood; assay: Biodistribution in blood of B16F0 tumor bearing C57BL/6J mouse at 0.37-0.74 MBq, iv after 6 hrs; format: ADME, organism-based; procedure, shortened: as §1
[8] = system: Kidney; assay: Biodistribution in kidney of B16F0 tumor bearing C57BL/6J mouse at 0.37-0.74 MBq, iv after 1 hr; format: ADME, organism-based; procedure, shortened: as §1
[9] = Biodistribution in melanoma of B16F0 tumor bearing C57BL/6J mouse at 0.37-0.74 MBq, iv after 6 hrs; format: ADME, organism-based, B16-F0
Procedure, shortened: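 Female C57BL/6J mice (15-18 g) carrying s.c. B16F0 flank tumors (0.1 mL of 3 × 10⁶ viable cells per mL in Ca²⁺/Mg²⁺-free PBS, inoculated at 6-7 weeks, used 10 days later). [¹²³I]tracer 0.37-0.74 MBq in saline, 100 µL, tail-vein i.v. Groups of n = 5 killed at 1-72 h. Organs weighed and γ-counted, carcass activity also counted, values as %ID/g.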

[10] = system: Kidney; assay: Biodistribution in kidney of B16F0 tumor bearing C57BL/6J mouse at 0.37-0.74 MBq, iv after 24 hrs; format: ADME, organism-based; procedure, shortened: as §1
[11] = Biodistribution in melanoma of B16F0 tumor bearing C57BL/6J mouse at 0.37-0.74 MBq, iv after 24 hrs; format: ADME, organism-based, B16-F0; procedure, shortened: as §1
[12] = system: Lung; assay: Biodistribution in lung of B16F0 tumor bearing C57BL/6J mouse at 0.37-0.74 MBq, iv after 6 hrs; format: ADME, organism-based; procedure, shortened: as §1
[13] = system: Kidney; assay: Biodistribution in kidney of B16F0 tumor bearing C57BL/6J mouse at 0.37-0.74 MBq, iv after 6 hrs; format: ADME, organism-based; procedure, shortened: as §1
[14] = system: Blood; assay: Biodistribution in blood of B16F0 tumor bearing C57BL/6J mouse at 0.37-0.74 MBq, iv after 1 hr; format: ADME, organism-based; procedure, shortened: as §1
[15] = system: Heart; assay: Biodistribution in heart of B16F0 tumor bearing C57BL/6J mouse at 0.37-0.74 MBq, iv after 1 hr; format: ADME, organism-based; procedure, shortened: as §1
[16] = system: Brain; assay: Biodistribution in brain of B16F0 tumor bearing C57BL/6J mouse at 0.37-0.74 MBq, iv after 24 hrs; format: ADME, organism-based; procedure, shortened: as §1
[17] = system: Liver; assay: Biodistribution in liver of B16F0 tumor bearing C57BL/6J mouse at 0.37-0.74 MBq, iv after 6 hrs; format: ADME, organism-based; procedure, shortened: as §1
[18] = system: Heart; assay: Biodistribution in heart of B16F0 tumor bearing C57BL/6J mouse at 0.37-0.74 MBq, iv after 24 hrs; format: ADME, organism-based; procedure, shortened: as §1
[19] = system: Liver; assay: Biodistribution in liver of B16F0 tumor bearing C57BL/6J mouse at 0.37-0.74 MBq, iv after 24 hrs; format: ADME, organism-based; procedure, shortened: as §1
[20] = system: Blood; assay: Biodistribution in blood of B16F0 tumor bearing C57BL/6J mouse at 0.37-0.74 MBq, iv after 24 hrs; format: ADME, organism-based; procedure, shortened: as §1
[21] = system: Liver; assay: Biodistribution in liver of B16F0 tumor bearing C57BL/6J mouse at 0.37-0.74 MBq, iv after 1 hr; format: ADME, organism-based; procedure, shortened: as §1

| Drug uptake [1] [% ID/g] | Drug uptake [2] [% ID/g] | Drug uptake [3] [% ID/g] | Drug uptake [4] [% ID/g] | Drug uptake [5] [% ID/g] | Drug uptake [6] [% ID/g] | Drug uptake [7] [% ID/g] | Drug uptake [8] [% ID/g] | Drug uptake [9] [% ID/g] | Drug uptake [10] [% ID/g] | Drug uptake [11] [% ID/g] | Drug uptake [12] [% ID/g] | Drug uptake [13] [% ID/g] | Drug uptake [14] [% ID/g] | Drug uptake [15] [% ID/g] | Drug uptake [17] [% ID/g] | Drug uptake [18] [% ID/g] | Drug uptake [19] [% ID/g] | Drug uptake [20] [% ID/g] | Drug uptake [21] [% ID/g] | SMILES | further results |
| --- | --- | --- | --- | --- | --- | --- | --- | --- | --- | --- | --- | --- | --- | --- | --- | --- | --- | --- | --- | --- | --- |
| 0.93 | 17.8 | 1.44 | 0.46 | 5.9 | 1 | 0.21 | 10.6 | 11.7 | 1.2 | 9.2 | 4.7 | 3.2 | 1 | 3.1 | 9.2 | 0.49 | 5.4 | 0.04 | 17.1 | O=C(NC1CCN(CCO)CC1)c1ccc([123I])cc1 | Drug uptake [16]: 0.15 % ID/g |
| 0.3 | 2.6 | 0.04 | 0.03 | 3.4 | 0.08 | 0.78 | 3.7 | 2.8 | 0.03 | 1.4 | 0.68 | 0.67 | 1.92 | 0.94 | 0.8 | 0.03 | 0.19 | 0.02 | 7.1 | COc1cc(NC(C)=O)c([123I])cc1C(=O)NCCCCN1CC2CCC1C2 (centres undefined) | – |
| 0.28 | 2 | 0.04 | 0.02 | 3.4 | 0.04 | 0.47 | 3.26 | 3.4 | 0.05 | 2.2 | 0.45 | 0.46 | 0.84 | 0.64 | 1.3 | 0.06 | 0.45 | 0.05 | 6 | CCCCNCCCCNC(=O)c1cc([123I])c(NC(C)=O)cc1OC | – |
| 0.19 | 0.67 | 0.03 | 0.02 | 5.4 | 0.05 | 0.49 | 1.3 | 3.6 | 0.06 | 1.7 | 0.38 | 0.49 | 0.77 | 0.42 | 1.2 | 0.04 | 0.28 | 0.01 | 2.3 | CCN(CC)CCNC(=O)c1cc([123I])c(NS(C)(=O)=O)cc1OC | – |
| 0.49 | 1.7 | 0.14 | 0.05 | 8 | 0.07 | 1.1 | 14.1 | 6.8 | 0.18 | 5.1 | 0.8 | 1 | 1.7 | 0.93 | 1.8 | 0.14 | 0.64 | 0.15 | 7.3 | CCCN(CCC)CCCCNC(=O)c1cc([123I])c(NC(C)=O)cc1OC | Drug uptake [16]: 0.01 % ID/g |
| 0.44 | 6.9 | 0.4 | 0.06 | 3.8 | 0.1 | 0.24 | 15.2 | 3.5 | 0.59 | 3.4 | 2.1 | 4.9 | 0.48 | 1.05 | 27 | 0.13 | 3.5 | 0.03 | 43.2 | O=C(NCCCCN1CC2CCC1C2)c1ccc([123I])cc1 (centres undefined) | Drug uptake [16]: 0.01 % ID/g |
| 0.81 | 8.2 | 0.39 | 0.17 | 6.2 | 0.5 | 0.35 | 8.6 | 7.5 | 0.52 | 6.9 | 3.9 | 5.4 | 0.52 | 1.9 | 33 | 0.12 | 2.9 | 0.08 | 49.1 | CCCN(CCC)CCCCNC(=O)c1ccc([123I])cc1 | Drug uptake [16]: 0.04 % ID/g |
| 0.11 | 0.62 | 0.05 | – | 4.2 | 0.03 | 0.33 | 1.2 | 2.6 | 0.06 | 1.4 | 0.22 | 0.36 | 0.74 | 0.28 | 1.5 | 0.03 | 0.21 | 0.05 | 3.8 | CCN(CC)CCNC(=O)c1cc([123I])c(NS(=O)(=O)c2ccc(C)cc2)cc1OC | – |
| 0.4 | 4.5 | 0.09 | 0.11 | 7.1 | 1.3 | 1.2 | 6.8 | 8.8 | 0.06 | 3 | 0.82 | 0.76 | 1.9 | 2 | 0.73 | 0.07 | 0.1 | 0.06 | 6.8 | CCN(CC)CCNC(=O)c1ccccc1[123I] | Drug uptake [16]: 0.01 % ID/g |
